Blank lines part the entries; values can stand above or below the molecule they belong to. Where a SMILES comes first, the peptide text is derived from it. [ ]: non-standard residue; d: D form. The star is where a group is joined. dalloThr(PO3H2) = C[C@@H](OP(=O)(O)O)[C@@H](N)C(=O)O; alloThr(PO3H2) = C[C@H](OP(=O)(O)O)[C@H](N)C(=O)O; Biotin = O=C1N[C@H]2[C@H](CS[C@H]2CCCCC(=O)*)N1; Phe(4-tBu) = CC(C)(C)c1ccc(C[C@H](N)C(=O)O)cc1; Bip = N[C@@H](Cc1ccc(-c2ccccc2)cc1)C(=O)O; pT = C[C@@H](OP(=O)(O)O)[C@H](N)C(=O)O; 2Nal = N[C@@H](Cc1ccc2ccccc2c1)C(=O)O; Bta = N[C@@H](Cc1csc2ccccc12)C(=O)O; Tic = O=C(O)[C@@H]1Cc2ccccc2CN1; 2Thi = N[C@@H](Cc1cccs1)C(=O)O; Cha = N[C@@H](CC1CCCCC1)C(=O)O; Tle = CC(C)(C)[C@H](N)C(=O)O; Pip = O=C(O)[C@@H]1CCCCN1; NMeA = CN[C@@H](C)C(=O)O
Experiments:
[1] = target: T1, Peptidyl-prolyl cis-trans isomerase NIMA-interacting 1 (Homo sapiens, UniProt Q13526); assay: Inhibition of human Pin1 PPIase Activity by protease free PPIase assay
Outline: (§1)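 Protease-free PPIase assay using Abz-Ala-Glu-Pro-Phe-NH-Np as substrate in 35 mM HEPES, pH 7.8, at 10 °C. Ki derived from concentration-dependent measurement of remaining Pin1 activity.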

[2] = target: Peptidyl-prolyl cis-trans isomerase NIMA-interacting 4 (Homo sapiens) (UniProt Q9Y237); assay: Inhibition of Par14 at 500 uM
Chain of Peptidyl-prolyl cis-trans isomerase NIMA-interacting 4 (Homo sapiens) (Q9Y237 whole entry): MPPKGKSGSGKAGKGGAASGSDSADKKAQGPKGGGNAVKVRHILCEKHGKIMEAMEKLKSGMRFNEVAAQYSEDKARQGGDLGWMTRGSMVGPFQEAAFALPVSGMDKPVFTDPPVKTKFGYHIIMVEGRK

[3] = target: Peptidyl-prolyl cis-trans isomerase FKBP1A (Homo sapiens) (UniProt P62942); assay: Inhibition of FKBP12 at 500 uM
Chain of Peptidyl-prolyl cis-trans isomerase FKBP1A (Homo sapiens) (P62942 whole entry): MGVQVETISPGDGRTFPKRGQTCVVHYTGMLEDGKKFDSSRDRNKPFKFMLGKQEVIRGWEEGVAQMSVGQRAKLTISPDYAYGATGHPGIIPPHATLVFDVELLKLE

[4] = target: Peptidyl-prolyl cis-trans isomerase A (Homo sapiens) (UniProt P62937); assay: Inhibition of Cyp18 at 500 uM
Chain of Peptidyl-prolyl cis-trans isomerase A (Homo sapiens) (P62937 whole entry, looked up): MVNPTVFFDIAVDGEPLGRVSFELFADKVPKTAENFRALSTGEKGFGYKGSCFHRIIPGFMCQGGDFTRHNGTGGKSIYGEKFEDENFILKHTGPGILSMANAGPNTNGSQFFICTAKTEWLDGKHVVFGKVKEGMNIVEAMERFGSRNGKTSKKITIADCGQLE

[5] = target: Mitogen-activated protein kinase 1 (Homo sapiens) (UniProt P28482); assay: Inhibition of ERK2 at 500 uM
Chain of Mitogen-activated protein kinase 1 (Homo sapiens) (P28482 whole entry): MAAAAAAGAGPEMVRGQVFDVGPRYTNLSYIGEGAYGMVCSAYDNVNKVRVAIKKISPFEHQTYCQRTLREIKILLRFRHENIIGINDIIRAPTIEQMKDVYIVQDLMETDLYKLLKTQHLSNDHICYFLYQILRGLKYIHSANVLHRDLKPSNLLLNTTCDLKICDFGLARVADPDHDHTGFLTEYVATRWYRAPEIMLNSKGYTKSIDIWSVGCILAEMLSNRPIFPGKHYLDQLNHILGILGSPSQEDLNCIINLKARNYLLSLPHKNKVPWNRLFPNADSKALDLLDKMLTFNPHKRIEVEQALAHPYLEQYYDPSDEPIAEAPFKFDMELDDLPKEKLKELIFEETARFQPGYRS

[6] = target: cAMP-dependent protein kinase (PKA) (Homo sapiens) (UniProt P22694+P17612+P22612); assay: Inhibition of PKA at 500 uM; assay type: protein assay
[7] = target: Protein kinase C (PKC) (Homo sapiens) (UniProt O94806+P41743+P17252+P05129+Q05655+P05771+Q05513+Q02156+P24723+Q15139+Q04759); assay: Inhibition of PKC at 500 uM; assay type: protein assay
[8] = Inhibition of PP2A at 500 uM
[9] = target: Serine/threonine protein phosphatase PP2B-alpha catalytic subunit (Homo sapiens) (UniProt P16298); assay: Inhibition of PP2B at 500 uM
[10] = Inhibition of PP1 at 500 uM
HeLa [11] = assay: Cell cycle arrest in HeLa cells by accumulation at G2/M phase; assay type: functional, cell-based; settings: Homo sapiens
Outline: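 HeLa cells loaded with inhibitor or its nonphosphorylated derivative by electroporation at varying concentrations, then cultured 3 days at 37 °C. DNA content measured by flow cytometry to give cell cycle phase fractions. Intracellular inhibitor level measured after cell lysis and centrifugation by reverse-phase HPLC of the supernatant against a standard curve.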

[12] = target: T1, Peptidyl-prolyl cis-trans isomerase NIMA-interacting 1; assay: Residual PPIase activity of human GST-Pin1
[13] = tested on: Peptidyl-prolyl cis-trans isomerase NIMA-interacting 1 (Homo sapiens), Q13526 [K63A]; assay: Residual PPIase activity of human GST-Pin1 K63A
[14] = tested on: Peptidyl-prolyl cis-trans isomerase NIMA-interacting 1 (Homo sapiens), Q13526 [S67E]; assay: Residual PPIase activity of human GST-Pin1 S67E
[15] = target: T1, Peptidyl-prolyl cis-trans isomerase NIMA-interacting 1; assay: Residual PPIase activity of human GST-Pin1 R68
[16] = target: T1, Peptidyl-prolyl cis-trans isomerase NIMA-interacting 1; assay: Residual PPIase activity of human GST-Pin1 69A
[17] = tested on: Peptidyl-prolyl cis-trans isomerase NIMA-interacting 1 (Homo sapiens), Q13526 [C113A]; assay: Residual PPIase activity of human GST-Pin1 C113A
[18] = tested on: Peptidyl-prolyl cis-trans isomerase NIMA-interacting 1 (Homo sapiens), Q13526 [S16E]; assay: Residual PPIase activity of human GST-Pin1 S16E by protease free PPIase assay; outline: as §1
[19] = tested on: Peptidyl-prolyl cis-trans isomerase NIMA-interacting 1 (Homo sapiens), Q13526 [H59A]; assay: Residual PPIase activity of human GST-Pin1 H59A
[20] = tested on: Peptidyl-prolyl cis-trans isomerase NIMA-interacting 1 (Homo sapiens), Q13526 [S154F]; assay: Residual PPIase activity of human GST-Pin1 S154F
HeLa [21] = assay: Stability in HeLa cells after 5 hrs incubation; assay type: ADME, cell-based; settings: human
Outline: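 Peptide incubated 5 h in whole HeLa cell lysate without phosphatase or protease inhibitors. Biotin-conjugated species pulled down on streptavidin Sepharose and analysed by mass spectrometry. Separately, 5 µM peptide analysed by capillary electrophoresis in 50 mM sodium phosphate, pH 7.0, detected at 220 nm, against a reference sample in buffer alone.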

IC50 [1]: > 50 µM
Structure (SMILES): CC(=O)N[C@@H](CCCCNC(=O)CCCC[C@@H]1SC[C@@H]2NC(=O)N[C@@H]21)C(=O)N[C@@H](C)C(=O)N[C@@H](C)C(=O)N[C@@H](Cc1ccc2ccccc2c1)C(=O)N[C@H](C(=O)N1CCC[C@H]1C(=O)N[C@H](C(=O)N[C@@H](CCC(N)=O)C(N)=O)C(C)(C)C)[C@H](C)OP(=O)(O)O (Ac-K(Biotin)AA[2Nal][alloThr(PO3H2)]P[Tle]Q-NH2)

IC50 [1]: > 50 µM
Structure (SMILES): CC(=O)N[C@@H](CCCCNC(=O)CCCC[C@@H]1SC[C@@H]2NC(=O)N[C@@H]21)C(=O)N[C@@H](C)C(=O)N[C@@H](C)C(=O)N[C@@H](Cc1ccc2ccccc2c1)C(=O)N[C@H](C(=O)N1CCC[C@H]1C(=O)N[C@@H](CC1CCCCC1)C(=O)N[C@@H](CCC(N)=O)C(N)=O)[C@H](C)OP(=O)(O)O (Ac-K(Biotin)AA[2Nal][alloThr(PO3H2)]P[Cha]Q-NH2)

IC50 [1]: 25 µM
Structure (SMILES): CC(=O)N[C@@H](CCCCNC(=O)CCCC[C@@H]1SC[C@@H]2NC(=O)N[C@@H]21)C(=O)N[C@@H](C)C(=O)N[C@@H](C)C(=O)N[C@@H](CC1CCCCC1)C(=O)N[C@H](C(=O)N1Cc2ccccc2C[C@H]1C(=O)N[C@@H](Cc1ccc2ccccc2c1)C(=O)N[C@@H](CCC(N)=O)C(N)=O)[C@H](C)OP(=O)(O)O (Ac-K(Biotin)AA[Cha][alloThr(PO3H2)][Tic][2Nal]Q-NH2)

IC50 [1]: 7 µM
Structure (SMILES): CC(=O)N[C@@H](CCCCNC(=O)CCCC[C@@H]1SC[C@@H]2NC(=O)N[C@@H]21)C(=O)N[C@@H](C)C(=O)N[C@@H](C)C(=O)N[C@@H](CC1CCCCC1)C(=O)N[C@H](C(=O)N(C)[C@@H](C)C(=O)N[C@@H](Cc1ccc2ccccc2c1)C(=O)N[C@@H](CCC(N)=O)C(N)=O)[C@H](C)OP(=O)(O)O (Ac-K(Biotin)AA[Cha][alloThr(PO3H2)][NMeA][2Nal]Q-NH2)

IC50 [1]: > 50 µM
Structure (SMILES): CC(=O)N[C@@H](CCCCNC(=O)CCCC[C@@H]1SC[C@@H]2NC(=O)N[C@@H]21)C(=O)N[C@@H](C)C(=O)N[C@@H](C)C(=O)N[C@@H](Cc1csc2ccccc12)C(=O)N[C@H](C(=O)N1CCC[C@H]1C(=O)N[C@@H](CC1CCCCC1)C(=O)N[C@@H](CCC(N)=O)C(N)=O)[C@@H](C)OP(=O)(O)O (Ac-K(Biotin)AA[Bta][pT]P[Cha]Q-NH2)

Ki [1]: 0.0012 µM
inhibition [2]: < 10%
inhibition [3]: < 10%
inhibition [4]: < 10%
inhibition [5]: < 10%
inhibition [6]: < 10%
inhibition [7]: < 10%
inhibition [8]: < 10%
inhibition [9]: < 10%
inhibition [10]: < 10%
Structure (SMILES): CC(=O)N[C@@H](CCCCNC(=O)CCCC[C@@H]1SC[C@@H]2NC(=O)N[C@@H]21)C(=O)N[C@@H](C)C(=O)N[C@@H](C)C(=O)N[C@@H](Cc1csc2ccccc12)C(=O)N[C@@H](C(=O)N1CCCC[C@H]1C(=O)N[C@@H](Cc1ccc2ccccc2c1)C(=O)N[C@@H](CCC(N)=O)C(N)=O)[C@@H](C)OP(=O)(O)O (Ac-K(Biotin)AA[Bta][dalloThr(PO3H2)][Pip][2Nal]Q-NH2)

IC50 [1]: 0.21 µM
Ki [1]: 0.183 µM
Activity [12]: 100%
Activity [13]: 0.2%
Activity [14]: 0.3%
Activity [15]: 0.4%
Activity [16]: 0.4%
Activity [17]: 6%
Activity [18]: 100%
Activity [19]: 5.7%
Activity [20]: 35%
Structure (SMILES): CC(=O)N[C@@H](CCCCNC(=O)CCCC[C@@H]1SC[C@@H]2NC(=O)N[C@@H]21)C(=O)N[C@@H](C)C(=O)N[C@@H](C)C(=O)N[C@@H](Cc1csc2ccccc12)C(=O)N[C@H](C(=O)N1CCCC[C@H]1C(=O)N[C@@H](Cc1ccc2ccccc2c1)C(=O)N[C@@H](CCC(N)=O)C(N)=O)[C@H](C)OP(=O)(O)O (Ac-K(Biotin)AA[Bta][alloThr(PO3H2)][Pip][2Nal]Q-NH2)

The next lines start with the molecule.

Structure (SMILES): CC(=O)N[C@@H](Cc1csc2ccccc12)C(=O)N[C@H](C(=O)N1CCCC[C@@H]1C(=O)N[C@@H](Cc1ccc2ccccc2c1)C(=O)N[C@@H](CCC(N)=O)C(N)=O)[C@@H](C)OP(=O)(O)O
Ki [1]: 0.258 µM

Structure (SMILES): CC(=O)N[C@@H](Cc1ccccc1)C(=O)N[C@@H](C(=O)N1CCCC[C@@H]1C(=O)N[C@@H](Cc1ccc2ccccc2c1)C(=O)N[C@@H](CCC(N)=O)C(N)=O)[C@H](C)OP(=O)(O)O
inhibition [2]: < 10%
inhibition [3]: < 10%
inhibition [4]: < 10%
inhibition [5]: < 10%
inhibition [6]: < 10%
inhibition [7]: < 10%
inhibition [8]: < 10%
inhibition [9]: < 10%
inhibition [10]: < 10%
Activity (HeLa [11]): Dose-dependent effect

Structure (SMILES): CC(=O)N[C@@H](CCCCNC(=O)CCCC[C@@H]1SC[C@@H]2NC(=O)N[C@@H]21)C(=O)N[C@@H](C)C(=O)N[C@@H](C)C(=O)N[C@@H](Cc1csc2ccccc12)C(=O)N[C@H](C(=O)N1CCC[C@H]1C(=O)N[C@@H](Cc1ccc2ccccc2c1)C(=O)N[C@@H](CCC(N)=O)C(N)=O)[C@H](C)OP(=O)(O)O (Ac-K(Biotin)AA[Bta][alloThr(PO3H2)]P[2Nal]Q-NH2)
IC50 [1]: 20 µM

Structure (SMILES): CC(=O)N[C@@H](CCCCNC(=O)CCCC[C@@H]1SC[C@@H]2NC(=O)N[C@@H]21)C(=O)N[C@@H](C)C(=O)N[C@@H](C)C(=O)N[C@@H](Cc1ccccc1)C(=O)N[C@H](C(=O)N(C)[C@@H](C)C(=O)N[C@@H](Cc1csc2ccccc12)C(=O)N[C@@H](CCC(N)=O)C(N)=O)[C@H](C)OP(=O)(O)O (Ac-K(Biotin)AAF[alloThr(PO3H2)][NMeA][Bta]Q-NH2)
IC50 [1]: 20 µM

Structure (SMILES): CC(=O)N[C@@H](CCCCNC(=O)CCCC[C@@H]1SC[C@@H]2NC(=O)N[C@@H]21)C(=O)N[C@@H](C)C(=O)N[C@@H](C)C(=O)N[C@@H](Cc1ccc(-c2ccccc2)cc1)C(=O)N[C@H](C(=O)N1CCC[C@H]1C(=O)N[C@@H](Cc1ccc2ccccc2c1)C(=O)N[C@@H](CCC(N)=O)C(N)=O)[C@H](C)OP(=O)(O)O (Ac-K(Biotin)AA[Bip][alloThr(PO3H2)]P[2Nal]Q-NH2)
IC50 [1]: 18 µM
Ki [1]: 0.0048 µM

Structure (SMILES): CC(=O)N[C@@H](CCCCNC(=O)CCCC[C@@H]1SC[C@@H]2NC(=O)N[C@@H]21)C(=O)N[C@@H](C)C(=O)N[C@@H](C)C(=O)N[C@@H](Cc1cccs1)C(=O)N[C@H](C(=O)N(C)[C@@H](C)C(=O)N[C@@H](Cc1ccc2ccccc2c1)C(=O)N[C@@H](CCC(N)=O)C(N)=O)[C@H](C)OP(=O)(O)O (Ac-K(Biotin)AA[2Thi][alloThr(PO3H2)][NMeA][2Nal]Q-NH2)
IC50 [1]: 15 µM

Structure (SMILES): CC(=O)N[C@@H](CCCCNC(=O)CCCC[C@@H]1SC[C@@H]2NC(=O)N[C@@H]21)C(=O)N[C@@H](C)C(=O)N[C@@H](C)C(=O)N[C@@H](Cc1ccc(-c2ccccc2)cc1)C(=O)N[C@H](C(=O)N1CCC[C@H]1C(=O)N[C@@H](Cc1csc2ccccc12)C(=O)N[C@@H](CCC(N)=O)C(N)=O)[C@H](C)OP(=O)(O)O (Ac-K(Biotin)AA[Bip][alloThr(PO3H2)]P[Bta]Q-NH2)
IC50 [1]: 15 µM

Structure (SMILES): CC(=O)N[C@@H](Cc1ccccc1)C(=O)N[C@H](C(=O)N1CCCC[C@@H]1C(=O)N[C@@H](Cc1ccc2ccccc2c1)C(=O)N[C@@H](CCC(N)=O)C(N)=O)[C@H](C)OP(=O)(O)O
Ki [1]: 0.547 µM

Structure (SMILES): CC(=O)N[C@@H](CCCCNC(=O)CCCC[C@@H]1SC[C@@H]2NC(=O)N[C@@H]21)C(=O)N[C@@H](C)C(=O)N[C@@H](C)C(=O)N[C@@H](Cc1ccc(C(C)(C)C)cc1)C(=O)N[C@H](C(=O)N1Cc2ccccc2C[C@H]1C(=O)N[C@@H](Cc1csc2ccccc12)C(=O)N[C@@H](CCC(N)=O)C(N)=O)[C@H](C)OP(=O)(O)O (Ac-K(Biotin)AA[Phe(4-tBu)][alloThr(PO3H2)][Tic][Bta]Q-NH2)
IC50 [1]: 8 µM

Structure (SMILES): CC(=O)N[C@@H](Cc1ccccc1)C(=O)N[C@@H](C(=O)N1CCCC[C@H]1C(=O)N[C@@H](Cc1ccc2ccccc2c1)C(=O)N[C@@H](CCC(N)=O)C(N)=O)[C@H](C)OP(=O)(O)O
Activity (HeLa [21]): Stable

— ChEMBL document CHEMBL1146085, “Nanomolar inhibitors of the peptidyl prolyl cis/trans isomerase Pin1 from combinatorial peptide libraries” (J Med Chem, 2006)
